Source: ChEMBL document CHEMBL4261658, “4-Hydroxy-3-nitro-5-ureido-benzenesulfonamides Selectively Target the Tumor-Associated Carbonic Anhydrase Isoforms IX and XII Showing Hypoxia-Enhanced Antiproliferative Profiles” (J Med Chem, 2018)

Experiments:
MDA-MB-231 [1] = experiment: Cytotoxicity against human MDA-MB-231 cells assessed as cell viability at 100 uM after 48 hrs under normoxic conditions by MTT assay (reference value: 100%); format: functional; conditions: MDA-MB-231, 48 h, read-out: Activity
Summary of the method: (§1)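 Cells cultured in high-glucose DMEM with 20% FBS at 37 °C and 5% CO2, seeded at 1x10^4/well, then dosed 24 h later (0–200 μM) for 48 h. Hypoxia: 1% O2, 5% CO2, balance N2 in a hypoxic workstation; normoxia: 20% O2 in air, 5% CO2. MTT (1 mg/ml) for 30 min at 37 °C, formazan dissolved in DMSO, A550. Untreated control set to 100%; quadruplicates, ≥3 cell batches, mean ± S.E.M.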

HT-29 [2] = experiment: Cytotoxicity against human HT-29 cells assessed as cell viability at 200 uM after 48 hrs under normoxic conditions by MTT assay (reference value: 100%); format: functional; conditions: Homo sapiens, HT-29, 48 h; read-out: Activity; summary of the method: as §1
PC-3 [3] = experiment: Cytotoxicity against human PC3 cells assessed as cell viability at 100 uM after 48 hrs under normoxic conditions by MTT assay (reference value: 100%); format: functional; conditions: PC-3, 48 h, read-out: Activity; summary of the method: as §1
HT-29 [4] = experiment: Cytotoxicity against human HT-29 cells assessed as cell viability at 100 uM after 48 hrs under normoxic conditions by MTT assay (reference value: 100%); format: functional; conditions: Homo sapiens, HT-29, 48 h; read-out: Activity; summary of the method: as §1
PC-3 [5] = experiment: Cytotoxicity against human PC3 cells assessed as cell viability at 200 uM after 48 hrs under normoxic conditions by MTT assay (reference value: 100%); format: functional; conditions: PC-3, 48 h, read-out: Activity; summary of the method: as §1
PC-3 [6] = experiment: Cytotoxicity against human PC3 cells assessed as cell viability at 100 uM after 48 hrs under hypoxic conditions by MTT assay (reference value: 100%); format: functional; conditions: PC-3, 48 h, read-out: Activity; summary of the method: as §1
MDA-MB-231 [7] = experiment: Cytotoxicity against human MDA-MB-231 cells assessed as cell viability at 200 uM after 48 hrs under normoxic conditions by MTT assay (reference value: 100%); format: functional; conditions: MDA-MB-231, 48 h, read-out: Activity; summary of the method: as §1
HT-29 [8] = experiment: Cytotoxicity against human HT-29 cells assessed as reduction in cell viability after 48 hrs under normoxic conditions by MTT assay; format: functional, cell-based; conditions: for IC50: HT-29, 48 h; summary of the method: as §1
HT-29 [9] = experiment: Cytotoxicity against human HT-29 cells assessed as reduction in cell viability after 48 hrs under hypoxic conditions by MTT assay; format: functional, cell-based; conditions: for IC50: HT-29, 48 h; summary of the method: as §1
Carbonic anhydrase 12 = Carbonic anhydrase 12 (Homo sapiens, UniProt O43570)
Sequence of Carbonic anhydrase 12 (O43570 whole entry): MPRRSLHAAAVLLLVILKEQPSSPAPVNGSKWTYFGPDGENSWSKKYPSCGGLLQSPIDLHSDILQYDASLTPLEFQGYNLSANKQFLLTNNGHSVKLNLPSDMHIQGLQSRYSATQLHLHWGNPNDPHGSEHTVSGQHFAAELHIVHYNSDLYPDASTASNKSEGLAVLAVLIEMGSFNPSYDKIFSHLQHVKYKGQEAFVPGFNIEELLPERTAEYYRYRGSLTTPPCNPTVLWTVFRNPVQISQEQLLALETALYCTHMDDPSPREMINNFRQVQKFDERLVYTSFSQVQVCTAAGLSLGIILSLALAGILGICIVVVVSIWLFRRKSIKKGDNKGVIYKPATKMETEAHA

Carbonic anhydrase 9 = Carbonic anhydrase 9 (Homo sapiens, UniProt Q16790); experiment: Inhibition of carbonic anhydrase 9 (unknown origin) preincubated for 15 mins by stopped flow CO2 hydration assay
HT-29 [10] = experiment: Cytotoxicity against human HT-29 cells assessed as cell viability at 30 uM after 48 hrs under normoxic conditions by MTT assay (reference value: 100%); format: functional; conditions: Homo sapiens, HT-29, 48 h; read-out: Activity; summary of the method: as §1
MDA-MB-231 [11] = experiment: Cytotoxicity against human MDA-MB-231 cells assessed as reduction in cell viability after 48 hrs under hypoxic conditions by MTT assay; format: functional, cell-based; conditions: for IC50: MDA-MB-231, 48 h; summary of the method: as §1
PC-3 [12] = experiment: Cytotoxicity against human PC3 cells assessed as cell viability at 30 uM after 48 hrs under normoxic conditions by MTT assay (reference value: 100%); format: functional; conditions: PC-3, 48 h, read-out: Activity; summary of the method: as §1
HT-29 [13] = experiment: Cytotoxicity against human HT-29 cells assessed as cell viability at 30 uM after 48 hrs under hypoxic conditions by MTT assay (reference value: 100%); format: functional; conditions: Homo sapiens, HT-29, 48 h; read-out: Activity; summary of the method: as §1
HT-29 [14] = experiment: Cytotoxicity against human HT-29 cells assessed as cell viability at 200 uM after 48 hrs under hypoxic conditions by MTT assay (reference value: 100%); format: functional; conditions: Homo sapiens, HT-29, 48 h; read-out: Activity; summary of the method: as §1
PC-3 [15] = experiment: Cytotoxicity against human PC3 cells assessed as reduction in cell viability after 48 hrs under hypoxic conditions by MTT assay; format: functional, cell-based; conditions: for IC50: PC-3, 48 h; summary of the method: as §1
PC-3 [16] = experiment: Cytotoxicity against human PC3 cells assessed as cell viability at 30 uM after 48 hrs under hypoxic conditions by MTT assay (reference value: 100%); format: functional; conditions: PC-3, 48 h, read-out: Activity; summary of the method: as §1
MDA-MB-231 [17] = experiment: Cytotoxicity against human MDA-MB-231 cells assessed as reduction in cell viability after 48 hrs under normoxic conditions by MTT assay; format: functional, cell-based; conditions: for IC50: MDA-MB-231, 48 h; summary of the method: as §1
MDA-MB-231 [18] = experiment: Cytotoxicity against human MDA-MB-231 cells assessed as cell viability at 100 uM after 48 hrs under hypoxic conditions by MTT assay (reference value: 100%); format: functional; conditions: MDA-MB-231, 48 h, read-out: Activity; summary of the method: as §1
MDA-MB-231 [19] = experiment: Cytotoxicity against human MDA-MB-231 cells assessed as cell viability at 30 uM after 48 hrs under hypoxic conditions by MTT assay (reference value: 100%); format: functional; conditions: MDA-MB-231, 48 h, read-out: Activity; summary of the method: as §1
PC-3 [20] = experiment: Cytotoxicity against human PC3 cells assessed as cell viability at 200 uM after 48 hrs under hypoxic conditions by MTT assay (reference value: 100%); format: functional; conditions: PC-3, 48 h, read-out: Activity; summary of the method: as §1
MDA-MB-231 [21] = experiment: Cytotoxicity against human MDA-MB-231 cells assessed as cell viability at 200 uM after 48 hrs under hypoxic conditions by MTT assay (reference value: 100%); format: functional; conditions: MDA-MB-231, 48 h, read-out: Activity; summary of the method: as §1
MDA-MB-231 [22] = experiment: Cytotoxicity against human MDA-MB-231 cells assessed as cell viability at 30 uM after 48 hrs under normoxic conditions by MTT assay (reference value: 100%); format: functional; conditions: MDA-MB-231, 48 h, read-out: Activity; summary of the method: as §1
PC-3 [23] = experiment: Cytotoxicity against human PC3 cells assessed as reduction in cell viability after 48 hrs under normoxic conditions by MTT assay; format: functional, cell-based; conditions: for IC50: PC-3, 48 h; summary of the method: as §1
HT-29 [24] = experiment: Cytotoxicity against human HT-29 cells assessed as cell viability at 100 uM after 48 hrs under hypoxic conditions by MTT assay (reference value: 100%); format: functional; conditions: Homo sapiens, HT-29, 48 h; read-out: Activity; summary of the method: as §1

NS(=O)(=O)c1cc(NC(=O)c2ccc(F)cc2)c(OC(=O)c2ccc(F)cc2)c([N+](=O)[O-])c1
viability at 100 µM (MDA-MB-231 [1]): 89.3% | viability at 200 µM (HT-29 [2]): 6.6% | viability at 100 µM (PC-3 [3]): 13.9% | viability at 100 µM (HT-29 [4]): 5.7% | viability at 200 µM (PC-3 [5]): 10.2% | viability at 100 µM (PC-3 [6]): 29.9% | viability at 200 µM (MDA-MB-231 [7]): 85.8% | Activity (HT-29 [8]): Dose-dependent effect | IC50 (HT-29 [8]): 40600 nM | Activity (HT-29 [9]): Dose-dependent effect | IC50 (HT-29 [9]): 58600 nM | Ki (Carbonic anhydrase 12): 210 nM | Ki (Carbonic anhydrase 9): 100 nM | viability at 30 µM (HT-29 [10]): 62.8% | Activity (MDA-MB-231 [11]): Dose-dependent effect | IC50 (MDA-MB-231 [11]): 52300 nM | viability at 30 µM (PC-3 [12]): 51.6% | viability at 30 µM (HT-29 [13]): 96.6% | viability at 200 µM (HT-29 [14]): 8.4% | Activity (PC-3 [15]): Dose-dependent effect | IC50 (PC-3 [15]): 56300 nM | viability at 30 µM (PC-3 [16]): 95.7% | Activity (MDA-MB-231 [17]): Dose-dependent effect | IC50 (MDA-MB-231 [17]): > 200000 nM | viability at 100 µM (MDA-MB-231 [18]): 13.3% | viability at 30 µM (MDA-MB-231 [19]): 92.9% | viability at 200 µM (PC-3 [20]): 15.6% | viability at 200 µM (MDA-MB-231 [21]): 13% | viability at 30 µM (MDA-MB-231 [22]): 89.5% | Activity (PC-3 [23]): Dose-dependent effect | IC50 (PC-3 [23]): 30600 nM | viability at 100 µM (HT-29 [24]): 24.2%

NS(=O)(=O)c1cc(O)c(O)c([N+](=O)[O-])c1
Ki (Carbonic anhydrase 12): 90 nM | Ki (Carbonic anhydrase 9): 240 nM

NS(=O)(=O)c1cc([N+](=O)[O-])c(OC(=O)c2ccccc2)c([N+](=O)[O-])c1
Ki (Carbonic anhydrase 12): 70 nM | Ki (Carbonic anhydrase 9): 90 nM

COc1cccc(NC(=O)Nc2cc(S(N)(=O)=O)cc([N+](=O)[O-])c2O)c1
Ki (Carbonic anhydrase 12): 530 nM | Ki (Carbonic anhydrase 9): 460 nM

Cc1cc(C)cc(NC(=O)Nc2cc(S(N)(=O)=O)cc([N+](=O)[O-])c2O)c1
Ki (Carbonic anhydrase 12): 620 nM | Ki (Carbonic anhydrase 9): 530 nM

NS(=O)(=O)c1cc(NC(=O)Nc2ccc(F)cc2)c(O)c([N+](=O)[O-])c1
viability at 100 µM (MDA-MB-231 [1]): 92.8% | viability at 200 µM (HT-29 [2]): 107% | viability at 100 µM (PC-3 [3]): 71.7% | viability at 100 µM (HT-29 [4]): 112% | viability at 200 µM (PC-3 [5]): 56.2% | viability at 100 µM (PC-3 [6]): 61.3% | viability at 200 µM (MDA-MB-231 [7]): 90.3% | Activity (HT-29 [8]): Dose-dependent effect | IC50 (HT-29 [8]): > 200000 nM | Activity (HT-29 [9]): Dose-dependent effect | IC50 (HT-29 [9]): > 200000 nM | Ki (Carbonic anhydrase 12): 500 nM | Ki (Carbonic anhydrase 9): 340 nM | viability at 30 µM (HT-29 [10]): 110% | Activity (MDA-MB-231 [11]): Dose-dependent effect | IC50 (MDA-MB-231 [11]): > 200000 nM | viability at 30 µM (PC-3 [12]): 86.9% | viability at 30 µM (HT-29 [13]): 90.8% | viability at 200 µM (HT-29 [14]): 79.3% | Activity (PC-3 [15]): Dose-dependent effect | IC50 (PC-3 [15]): 134000 nM | viability at 30 µM (PC-3 [16]): 83% | Activity (MDA-MB-231 [17]): Dose-dependent effect | IC50 (MDA-MB-231 [17]): > 200000 nM | viability at 100 µM (MDA-MB-231 [18]): 68.4% | viability at 30 µM (MDA-MB-231 [19]): 84.8% | viability at 200 µM (PC-3 [20]): 23.5% | viability at 200 µM (MDA-MB-231 [21]): 61.7% | viability at 30 µM (MDA-MB-231 [22]): 100% | Activity (PC-3 [23]): Dose-dependent effect | IC50 (PC-3 [23]): > 200000 nM | viability at 100 µM (HT-29 [24]): 88.2%

NS(=O)(=O)c1ccc(NC(=O)Nc2ccc(F)cc2)cc1 [SLC-0111]
viability at 100 µM (MDA-MB-231 [1]): 86.6% | viability at 200 µM (HT-29 [2]): 35.6% | viability at 100 µM (PC-3 [3]): 109% | viability at 100 µM (HT-29 [4]): 50.3% | viability at 200 µM (PC-3 [5]): 83.1% | viability at 100 µM (PC-3 [6]): 106% | viability at 200 µM (MDA-MB-231 [7]): 56.9% | viability at 30 µM (HT-29 [10]): 62.4% | viability at 30 µM (PC-3 [12]): 109% | viability at 30 µM (HT-29 [13]): 85.3% | viability at 200 µM (HT-29 [14]): 56.4% | viability at 30 µM (PC-3 [16]): 90.8% | viability at 100 µM (MDA-MB-231 [18]): 107% | viability at 30 µM (MDA-MB-231 [19]): 103% | viability at 200 µM (PC-3 [20]): 95.8% | viability at 200 µM (MDA-MB-231 [21]): 103% | viability at 30 µM (MDA-MB-231 [22]): 83.4% | viability at 100 µM (HT-29 [24]): 71.5%
